Activity calls are given as the source filed them. The rule behind the calls is not given here.
Columns and labels:
Mu-type opioid receptor = Mu-type opioid receptor (Homo sapiens, UniProt P35372); assay: Displacement of [3H]DAMGO from human recombinant mu opioid receptor expressed in CHO cells by liquid scintillation counting; assay type: cell-based
Method in brief: (§1)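 Competitive displacement binding uses membranes from CHO cells expressing recombinant human opioid receptors. Radioligands are [3H]DAMGO for mu and [3H]DPDPE for delta. Ki is reported in nM as the mean of two experiments, each run in triplicate.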

[1] = target: T1, Delta-type opioid receptor (Homo sapiens, UniProt P41143); assay: Displacement of [3H]DPDPE from human recombinant delta opioid receptor expressed in CHO cells by liquid scintillation counting; assay type: cell-based; method in brief: as §1
T1 sequence (P41143 whole entry): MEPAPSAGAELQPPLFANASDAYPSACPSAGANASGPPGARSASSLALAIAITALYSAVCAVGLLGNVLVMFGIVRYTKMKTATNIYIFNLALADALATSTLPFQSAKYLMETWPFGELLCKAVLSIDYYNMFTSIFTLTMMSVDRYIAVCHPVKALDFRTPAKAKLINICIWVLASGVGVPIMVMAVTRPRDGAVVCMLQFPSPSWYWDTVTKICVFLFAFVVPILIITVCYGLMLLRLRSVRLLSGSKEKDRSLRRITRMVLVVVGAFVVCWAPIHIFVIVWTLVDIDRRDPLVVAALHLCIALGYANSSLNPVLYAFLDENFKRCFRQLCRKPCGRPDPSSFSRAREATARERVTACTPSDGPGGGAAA

[2] = target: T2, Kappa-type opioid receptor (Homo sapiens, UniProt P41145); assay: Displacement of [3H]U69593 from human recombinant kappa opioid receptor expressed in CHO cells by liquid scintillation counting; assay type: cell-based
T2 sequence (P41145 whole entry): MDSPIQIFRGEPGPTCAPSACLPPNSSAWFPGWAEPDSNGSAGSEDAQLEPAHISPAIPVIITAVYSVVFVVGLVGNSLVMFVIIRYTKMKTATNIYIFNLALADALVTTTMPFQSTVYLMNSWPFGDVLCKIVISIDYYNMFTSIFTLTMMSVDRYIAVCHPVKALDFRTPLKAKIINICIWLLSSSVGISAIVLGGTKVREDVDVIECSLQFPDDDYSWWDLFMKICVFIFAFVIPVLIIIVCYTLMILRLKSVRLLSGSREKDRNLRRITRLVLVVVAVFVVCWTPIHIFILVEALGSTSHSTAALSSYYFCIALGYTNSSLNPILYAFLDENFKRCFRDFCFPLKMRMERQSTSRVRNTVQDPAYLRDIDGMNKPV

[3] = target: T2, Kappa-type opioid receptor; assay: Agonist activity at human kappa opioid receptor expressed in CHO cells assessed as [35S]GTPgammaS binding; assay type: functional, cell-based
Method in brief: (§2)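 Membranes from CHO cells transfected with individual recombinant human opioid receptors (mu, delta or kappa). Ligand-stimulated [35S]GTPγS binding is measured at each receptor type, for agonist stimulation and for antagonism. At kappa, agonist efficacy is expressed as % stimulation relative to U69593, alongside EC50.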

[4] = target: T2, Kappa-type opioid receptor; assay: Agonist activity at human kappa opioid receptor expressed in CHO cells assessed as [35S]GTPgammaS binding relative to U69593; assay type: functional, cell-based; method in brief: as §2
Mus musculus [5] = assay: Antinociceptive activity in Swiss mouse assessed as tail withdrawal response at 100 mg/kg, ip after […] by warm-water tail-withdrawal assay; assay type: functional; conditions: route intraperitoneal
[6] = target: T1, Delta-type opioid receptor; assay: Agonist activity at human delta opioid receptor expressed in CHO cells assessed as [35S]GTPgammaS binding; assay type: functional, cell-based; method in brief: as §2
[7] = target: T1, Delta-type opioid receptor; assay: Agonist activity at human delta opioid receptor expressed in CHO cells assessed as [35S]GTPgammaS binding relative to DPDPE; assay type: functional, cell-based; method in brief: as §2
Mus musculus [8] = assay: Antinociceptive activity in Swiss mouse assessed as tail withdrawal response at 3.2 mg/kg, ip by warm-water tail-withdrawal assay; assay type: functional, organism-based; design: dose 3.2 mg/kg
Method in brief: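 Mouse warm-water (50 °C) tail-withdrawal assay. Compound was given across a dose range, and antinociception was expressed as a percentage of the maximum possible effect.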

Mus musculus [9] = assay: Antinociceptive activity in Swiss mouse assessed as inhibition of acetic acid-induced writhing at 0.32 mg/kg, ip by writhing assay; assay type: functional, organism-based; design: dose 0.32 mg/kg
Mus musculus [10] = assay: Antinociceptive activity in Swiss mouse assessed as inhibition of acetic acid-induced writhing at 0.32 mg/kg, ip by writhing assay in presence of mu opioid receptor antagonist M-CAM; assay type: functional, organism-based; design: dose 0.32 mg/kg
Mus musculus [11] = assay: Antinociceptive activity in Swiss mouse assessed as inhibition of acetic acid-induced writhing at 0.32 mg/kg, ip by writhing assay in presence of delta opioid receptor antagonist naltrindole; assay type: functional, organism-based; design: dose 0.32 mg/kg
Mus musculus [12] = assay: Antinociceptive activity in Swiss mouse assessed as inhibition of acetic acid-induced writhing at 0.32 mg/kg, ip by writhing assay in presence of kappa opioid receptor antagonist norBNI; assay type: functional, organism-based; design: dose 0.32 mg/kg
Mus musculus [13] = assay: Antinociceptive activity in Swiss mouse assessed as tail withdrawal response at 100 mg/kg, ip after 30 mins by warm-water tail-withdrawal assay; assay type: functional; conditions: route intraperitoneal
[14] = Displacement of [3H]DPDPE from human recombinant delta opioid receptor expressed in CHO cells by liquid scintillation counting
Mus musculus [15] = assay: Antinociceptive activity in Swiss mouse assessed as tail withdrawal response at 100 mg/kg, ip after 3 days by warm-water tail-withdrawal assay; assay type: functional; conditions: route intraperitoneal
Mus musculus [16] = assay: Antinociceptive activity against acetic acid-induced writhing in Swiss mouse assessed as reversal of mu opioid receptor agonist morphine response at 3.2 mg/kg, ip by writhing assay; assay type: functional, organism-based; design: dose 3.2 mg/kg
Method in brief: (§3)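 Mouse abdominal stretch assay. […] Stretches were counted, with saline as vehicle. Statistics used one-way ANOVA with Dunnett's post hoc test versus agonist alone and versus test ligand alone.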

Mus musculus [17] = assay type: functional, organism-based; design: dose 3.2 mg/kg; conditions: Swiss, 3.2 mg/kg
Mus musculus [18] = assay: Antinociceptive activity against acetic acid-induced writhing in Swiss mouse assessed as reversal of […] response at 3.2 mg/kg, ip by writhing assay; assay type: functional, organism-based; design: dose 3.2 mg/kg; method in brief: as §3
Mus musculus [19] = assay: Antinociceptive activity against acetic acid-induced writhing in Swiss mouse assessed as reversal of mu opioid receptor agonist morphine response at 1 mg/kg, ip by writhing assay; assay type: functional, organism-based; design: dose 1 mg/kg
Mus musculus [20] = assay type: functional, organism-based; design: dose 1 mg/kg; conditions: Swiss, 1 mg/kg
Mus musculus [21] = assay: Antinociceptive activity against acetic acid-induced writhing in Swiss mouse assessed as reversal of […] response at 1 mg/kg, ip by writhing assay; assay type: functional, organism-based; design: dose 1 mg/kg

Chain of Mu-type opioid receptor (P35372 whole entry): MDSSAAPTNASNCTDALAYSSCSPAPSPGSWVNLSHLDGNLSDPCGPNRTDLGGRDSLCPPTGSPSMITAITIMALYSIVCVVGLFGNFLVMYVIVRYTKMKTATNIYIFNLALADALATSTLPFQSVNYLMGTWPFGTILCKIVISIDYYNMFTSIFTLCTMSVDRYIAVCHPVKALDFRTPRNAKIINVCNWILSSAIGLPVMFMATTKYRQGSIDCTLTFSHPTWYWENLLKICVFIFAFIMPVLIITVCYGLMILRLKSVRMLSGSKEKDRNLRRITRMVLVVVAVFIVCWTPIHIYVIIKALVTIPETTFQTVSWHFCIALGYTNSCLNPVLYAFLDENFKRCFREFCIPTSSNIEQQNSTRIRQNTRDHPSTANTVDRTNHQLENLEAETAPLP

Row | SMILES | Ki (Mu-type opioid receptor) | Ki [1] | Ki [2] | EC50 [3] | Activity [4] | further results
1 | O=C(C#Cc1ccccc1)N[C@@]12CCC(=O)[C@@H]3Oc4c(O)ccc5c4[C@@]31CCN(CC1CC1)[C@@H]2C5 | 1.31 nM | 1.6 nM | 1.12 nM | 0.3 nM | 21% | Activity (Mus musculus [5]): 0%
2 | COc1ccc2c3c1O[C@H]1C(=O)CC[C@@]4(NC(=O)C#Cc5ccccc5)[C@@H](C2)N(CC2CC2)CC[C@]314 | 1.46 nM | 28.3 nM | 7.86 nM | 3.18 nM | 77% | EC50 [6]: 75.1 nM; Activity [7]: 47%; Activity (Mus musculus [8]): Active; Activity (Mus musculus [9]): Active; Activity (Mus musculus [10]): inactive; Activity (Mus musculus [11]): Active; Activity (Mus musculus [12]): Active
3 | COc1ccc2c3c1O[C@H]1C(=O)CC[C@@]4(NC(=O)C#Cc5ccc(Cl)cc5)[C@@H](C2)N(CC2CC2)CC[C@]314 | 7.43 nM | 65.2 nM | 13.7 nM | 20 nM | 25% | Activity (Mus musculus [13]): 0%
4 | O=C1CC[C@@]2(NCC#Cc3ccc(Cl)cc3)[C@H]3Cc4ccc(O)c5c4[C@@]2(CCN3CC2CC2)[C@H]1O5 | 0.97 nM | 3.26 nM | 2.89 nM |  |  | 
5 | COc1ccc2c3c1O[C@H]1C(=O)CC[C@@]4(NC/C=C/c5ccc(Cl)cc5)[C@@H](C2)N(CC2CC2)CC[C@]314 | 0.7 nM |  | 53.6 nM |  |  | Ki [14]: 44.5 nM
6 | COc1ccc2c3c1O[C@H]1C(=O)CC[C@@]4(NCC#Cc5ccc(Cl)cc5)[C@@H](C2)N(CC2CC2)CC[C@]314 | 9.68 nM | 136 nM | 74.4 nM |  |  | 
7 | O=C(C#Cc1ccc(Cl)cc1)N[C@@]12CCC(=O)[C@@H]3Oc4c(O)ccc5c4[C@@]31CCN(CC1CC1)[C@@H]2C5 | 3.75 nM | 5.41 nM | 2.73 nM |  |  | Activity (Mus musculus [15]): 20%; Activity (Mus musculus [13]): 0%; Activity (Mus musculus [16]): Active; Activity (Mus musculus [17]): Active; Activity (Mus musculus [18]): Active; Activity (Mus musculus [19]): Active; Activity (Mus musculus [20]): Active; Activity (Mus musculus [21]): Active

From ChEMBL document CHEMBL1154638, “14beta-Arylpropiolylamino-17-cyclopropylmethyl-7,8-dihydronormorphinones and related opioids. Further examples of pseudoirreversible mu opioid receptor antagonists” (J Med Chem, 2009)
